Drawing on the array DNA melting data of Ke et al. (doi:10.1101/2024.01.08.574731), this text covers folding enthalpy and Tm for 36 sequences.

Series [1] is described as follows: folding enthalpy; higher = less favourable; fluorescence melt of hairpins on a sequencing array, two-state fit. To be noted: sodium 0.088 M. The gist of the method: (§1)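 Hairpins were imaged by Cy3 fluorescence on a sequenced MiSeq flow cell with annealed Cy3 and quencher oligos, in 50 mM Na-HEPES pH 8.0, 25 mM NaCl, in 2.5 °C steps up to 60 °C. Bootstrapped two-state fits of normalised signals gave melting temperature and folding enthalpy. Four replicates were combined by inverse variance, and fitted temperatures were raised by 9.35 °C to match UV melts.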

A short description of series [2]: melting temperature; fluorescence melt of hairpins on a sequencing array, two-state fit, raised by 9.35 °C to match UV melts. To be noted: sodium 0.088 M. The gist of the method: as §1

For the sequence GTTACGGGAAACCATAAC ((((.((....)).)))), in series [1], the folding enthalpy was -15.6 kcal/mol. Moreover, in series [2], the Tm amounted to 30 °C.
In the same order, the values of GTTACTCGAAAGAGCAAC (((.(((....))).))) are -27.5 kcal/mol and 43.3 °C.
In the same order, the values of GTTACTGGAAACAGCAAC (((.(((....))).))) are -28 kcal/mol and 36 °C.
The like results for GTTAGACGAAAGTCAAAC (((.(((....))).))) were, in that order, -18.6 kcal/mol and 43.6 °C.
With GTTAGACGAAAGTCAAC (((.(((....)))))), in series [1], the folding enthalpy was -13.4 kcal/mol. For the same sequence, the Tm in series [2] came to 43 °C.
In the same order, the values of GTTAGAGGAAACCCTAAC (((((.(....).))))) are -17.9 kcal/mol and 31.9 °C.
Turning to GTTAGCCGAAAGGCAAAC (((.(((....))).))), the folding enthalpy in series [1] is -18.1 kcal/mol. Further, in series [2], the Tm was 48.6 °C.
The like results for GTTAGCGAAAGCTCGAAC ((((((....)))..))) were, in that order, -7.85 kcal/mol and 22.9 °C.
For GTTAGCGCGAAAGCGAAC (((..(((....)))))), in series [1], the folding enthalpy is -6.83 kcal/mol. Besides, the Tm in series [2] worked out at 27.7 °C.
The like results for GTTAGCGGAAACGCTAGC (.(((((....))))).) were, in that order, -16.1 kcal/mol and 49.3 °C.
In the same order, the values of GTTAGCGGAAACGTTGAC ((.(.((....)).).)) are -14.7 kcal/mol and 30 °C.
In the case of GTTAGGCGAAAGCCGAAC (((.(((....))).))), in series [1], the folding enthalpy is -19.6 kcal/mol. Also, the Tm in series [2] amounted to 55.9 °C.
The like results for GTTAGGGGAAACCCCAAC (((.(((....))).))) were, in that order, -19 kcal/mol and 37.4 °C.
In the same order, the values of GTTAGGGGAAACCCTAGC (.(((((....))))).) are -21.5 kcal/mol and 40.7 °C.
For GTTAGTCGAAAGACCAAC (((.(((....))).))), the folding enthalpy in series [1] is -19.1 kcal/mol. Besides, the Tm in series [2] is 37 °C.
In the same order, the values of GTTAGTGGAAACACCAAC (((.(((....))).))) are -13.3 kcal/mol and 29.3 °C.
In the same order, the values of GTTATAGAAATATAAC ((((((....)))))) are -17.1 kcal/mol and 33.6 °C.
In the same order, the values of GTTATAGGAAACTATGAC ((.((((....)))).)) are -23 kcal/mol and 33 °C.
In the case of GTTATCCGAAAGGAAAAC (((.(((....))).))), in series [1], the folding enthalpy is -25.2 kcal/mol. The Tm in series [2] amounted to 40.8 °C.
The like results for GTTATCGAAAGATAAC ((((((....)))))) were, in that order, -42.8 kcal/mol and 53.1 °C.
On to GTTATCGAAAGATACAAC ((((((....)))..))), for which the folding enthalpy in series [1] was -9.31 kcal/mol. In series [2], the Tm stood at 23.5 °C.
The like results for GTTATCGGAAACGATAAC (((((((....))))))) were, in that order, -46.2 kcal/mol and 57 °C.
In the same order, the values of GTTATCGGAAACGGTAAC ((((.((....)).)))) are -26.8 kcal/mol and 44.9 °C.
The like results for GTTATGCGAAAGCAAAC (((.(((....)))))) were, in that order, -14.3 kcal/mol and 36.5 °C.
In the case of GTTATGGAAACATAAC ((((((....)))))), the folding enthalpy in series [1] is -30.3 kcal/mol. Moreover, the Tm in series [2] worked out at 47.5 °C.
Take GTTATGGCGAAAGCCAAC (((..(((....)))))): the folding enthalpy in series [1] is -8.21 kcal/mol. The Tm in series [2] was determined as 29.5 °C.
In the same order, the values of GTTATTGGAAACAATAGC (.(((((....))))).) are -18.9 kcal/mol and 33.4 °C.
The like results for GTTATTGGAAACAATGAC ((.((((....)))).)) were, in that order, -32.5 kcal/mol and 36.9 °C.
The like results for GTTATTGGAAACAGTAAC ((((.((....)).)))) were, in that order, -27.5 kcal/mol and 33.4 °C.
Take GTTATTGGAAACGATAAC (((((.(....).))))): in series [1], the folding enthalpy is -21.5 kcal/mol. Moreover, the Tm in series [2] was found to be 38.7 °C.
The like results for GTTCAAGGAAACCTGAAC (((((.(....).))))) were, in that order, -30.1 kcal/mol and 35.6 °C.
In the same order, the values of GTTCAAGGAAACTTGAGC (.(((((....))))).) are -22.5 kcal/mol and 40.1 °C.
The like results for GTTCACCCGAAAGGGAAC (((..(((....)))))) were, in that order, -14.3 kcal/mol and 37.2 °C.
As to GTTCACCGAAAGGTTAAC (((.(((....))).))), in series [1], the folding enthalpy is -26.4 kcal/mol. Moreover, the Tm in series [2] amounted to 42.3 °C.
For the sequence GTTCACGAAAGTGACAAC ((((((....)))..))), in series [1], the folding enthalpy was -10.1 kcal/mol. Moreover, the Tm in series [2] came to 35.3 °C.
In the same order, the values of GTTCACGAAAGTGAGAAC ((((((....)))..))) are -11.2 kcal/mol and 37.5 °C.
